# Calls of active or inactive are those of the source. No cut-off for these calls is given here.
# Assays:
# Rattus norvegicus [1] = test: Adipogenic activity in monosodium L-glutamate-treated obese Wistar rat assessed as reduction in body weight at 10 mg/kg, po after 6 weeks; type: functional, organism-based; parameters: dose 10 mg/kg
# How it was run: (§1)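 Obesity model: newborn Wistar rats given MSG 4 g/kg subcutaneously for 7 days from day 2 of life, weaned day 21. At 11-12 months, randomized by body weight and serum TG. Dosed orally daily for 6 weeks. Body weight measured weekly. At sacrifice, organ weights, body fat, visceral and subcutaneous fat weighed; liver triglyceride content assessed.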
# Rattus norvegicus [2] = test: Hypolipidemic activity in monosodium L-glutamate-treated obese Wistar rat assessed as reduction in serum triglyceride level at 10 mg/kg, po for 6 weeks measured after 10 hrs post dose fasting; type: functional; parameters: scale not given: the % may be the effect or the level left
# How it was run: (§2)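 Obesity model: MSG-lesioned Wistar rats (4 g/kg sc neonatally for 7 days), aged 11-12 months, randomized by body weight and serum TG. Dosed orally daily for 6 weeks. Blood glucose and serum TG measured weekly after a 10 h fast.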
# Mus musculus [3] = test: Hypolipidemic activity in KK-Ay mouse assessed as reduction in serum triglyceride level at 20 mg/kg, po for 6 weeks measured after 4 hrs post dose fasting; type: functional; parameters: scale not given: the % may be the effect or the level left
# How it was run: (§3)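 KKAy mice (n = 10) randomized by body weight and fed glucose. Dosed orally in 0.25% CMC-Na or vehicle for 6 weeks; blood glucose measured twice weekly. At end, fasted 4 h before sacrifice; blood taken for glucose and serum TG.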
# [4] = Tmax in Wistar rat at 10 mg/kg, po; type: ADME, organism-based; parameters: dose 10 mg/kg, route oral; settings: in vivo
# How it was run: (§4)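 Wistar rats (n = 4 per route) given 10 mg/kg by oral gavage or iv via penis vein. Formulation: PEG, DMSO and NaOH diluted in water. Plasma proteins precipitated with acetonitrile. Analysis by LC-MS/MS on a C18 column at 25 °C.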
# [5] = Apparent volume of distribution […] in Wistar rat at 10 mg/kg, iv; type: ADME, organism-based; parameters: dose 10 mg/kg, route intravenous; settings: in vivo, read-out: Vz; how it was run: as §4
# [6] = biological target: T1, Peroxisome proliferator-activated receptor gamma (Homo sapiens, UniProt P37231); test: Agonist activity at human PPARgamma expressed in U2OS cells by luciferase transactivation assay; type: functional, cell-based
# T1 sequence (P37231 whole entry): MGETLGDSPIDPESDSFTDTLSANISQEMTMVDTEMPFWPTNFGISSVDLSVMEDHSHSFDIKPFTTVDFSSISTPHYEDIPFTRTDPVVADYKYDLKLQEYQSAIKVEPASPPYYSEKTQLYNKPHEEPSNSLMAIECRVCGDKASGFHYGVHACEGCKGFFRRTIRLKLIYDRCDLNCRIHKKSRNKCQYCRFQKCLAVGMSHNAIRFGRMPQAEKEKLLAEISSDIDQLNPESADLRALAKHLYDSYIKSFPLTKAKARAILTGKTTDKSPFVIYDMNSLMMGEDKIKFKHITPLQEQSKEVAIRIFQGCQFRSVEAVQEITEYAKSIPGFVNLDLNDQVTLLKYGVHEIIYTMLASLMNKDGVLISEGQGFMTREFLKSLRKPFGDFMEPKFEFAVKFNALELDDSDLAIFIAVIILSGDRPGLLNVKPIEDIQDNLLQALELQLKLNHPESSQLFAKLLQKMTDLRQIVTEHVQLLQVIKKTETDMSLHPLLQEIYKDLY
# How it was run: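 Transfected U2OS cells (McCoy's 5A, 10% FBS) seeded the day before transfection. Each well received 60 ng DNA: hRXR, pCMV Gal, receptor expression vector and reporter. 24 h later, switched to 10% charcoal-stripped FBS DMEM and exposed to compound for 24 h (0.1% DMSO final). Luciferase normalized to galactosidase. EC50 from logistic dose-response fit; mean of at least three independent experiments.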
# Mus musculus [7] = test: Hypoglycemic activity in KK-Ay mouse assessed as reduction in blood glucose level at 20 mg/kg, po […] measured after 4 hrs post dose fasting relative to vehicle treated control; type: functional; parameters: scale not given: the % may be the effect or the level left; how it was run: as §3
# Rattus norvegicus [8] = test: AUC (infinity) in Wistar rat at 10 mg/kg, po; type: ADME, organism-based, Plasma; parameters: dose 10 mg/kg, route oral, time infinity; settings: in vivo
# How it was run: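 Wistar rats (n = 4) got a single 10 mg/kg dose by oral gavage. Vehicle was PEG, DMSO and 120 mM NaOH diluted with water. Plasma was deproteinised with acetonitrile and methanol-water. Drug was quantified by LC-MS/MS on a C18 column at 25 °C.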
# [9] = biological target: 11-beta-hydroxysteroid dehydrogenase 1 (Mus musculus) (UniProt P50172); test: Competitive inhibition of mouse liver microsome 11betaHSD1 reductase activity expressed in HEK293 cells by Lineweaver-Burke double reciprocal plot analysis; type: cell-based
# [10] = Cmax in Wistar rat at 10 mg/kg, po after 1 hr; type: ADME, organism-based; parameters: dose 10 mg/kg, route oral; settings: in vivo; how it was run: as §4
# Rattus norvegicus [11] = test: Hypoglycemic activity in monosodium L-glutamate-treated obese Wistar rat assessed as reduction in blood glucose level at 10 mg/kg, po for 4 weeks measured after 10 hrs post dose fasting; type: functional, organism-based; parameters: dose 10 mg/kg; how it was run: as §2
# 3T3-L1 [12] = test: Induction of adipogenesis in mouse 3T3L1 assessed as increase in triglyceride level at 0.1 uM after 5 days relative to control; type: functional
# How it was run: (§5)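 Confluent 3T3-L1 preadipocytes (DMEM, 10% newborn bovine serum) differentiated with 1 µM dexamethasone, 0.5 mM IBMX and 1.0 µg/ml insulin in DMEM with 5% NBS. Compound present at 0.1 or 1 µM; medium changed every 2 days over 5 days. Triglyceride normalized to protein in sonicated homogenates; expressed as % change versus vehicle control.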
# Rattus norvegicus [13] = test: Adipogenic activity in monosodium L-glutamate-treated obese Wistar rat assessed as reduction in liver triglyceride content at 10 mg/kg, po after 6 weeks; type: functional, organism-based; parameters: dose 10 mg/kg; how it was run: as §1
# [14] = biological target: T2, 11-beta-hydroxysteroid dehydrogenase 1 (Mus musculus, UniProt P50172); test: Inhibition of mouse liver microsome 11betaHSD1 expressed in HEK293 cells assessed as conversion of [3H]cortisone into [3H]cortisol by scintillation proximity assay; type: cell-based
# How it was run: (§6)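 Enzyme source: microsomes from HEK-293 cells stably transfected with full-length murine 11β-HSD1 (G418 700 µg/ml selection). Incubated with NADPH and [3H]cortisone. [3H]cortisol captured by monoclonal antibody on protein A-coated SPA beads. IC50 from curve fitting; mean of at least three independent experiments. Kinetics: cortisone 1.6–62.5 nM, with or without 1 µM inhibitor.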
# Rattus norvegicus [15] = test: Adipogenic activity in monosodium L-glutamate-treated obese Wistar rat assessed as decrease in subcutaneous fat weight at 10 mg/kg, po after 6 weeks; type: functional, organism-based; parameters: dose 10 mg/kg; how it was run: as §1
# [16] = Half life in Wistar rat at 10 mg/kg, po; type: ADME, organism-based; parameters: dose 10 mg/kg, route oral; settings: in vivo; how it was run: as §4
# Rattus norvegicus [17] = test: Adipogenic activity in monosodium L-glutamate-treated obese Wistar rat assessed as decrease in visceral fat weight at 10 mg/kg, po after 6 weeks; type: functional, organism-based; parameters: dose 10 mg/kg; how it was run: as §1
# [18] = biological target: 11-beta-hydroxysteroid dehydrogenase 1 (Mus musculus) (UniProt P50172); test: (§7) Inhibition of mouse liver microsome 11betaHSD1 reductase activity expressed in HEK293 cells by scintillation proximity assay; type: cell-based; how it was run: as §6
# [19] = biological target: T2, 11-beta-hydroxysteroid dehydrogenase 1; test: as §7; type: cell-based; how it was run: as §6
# 3T3-L1 [20] = test: Induction of adipogenesis in mouse 3T3L1 assessed as increase in triglyceride level at 1 uM after 5 days relative to control; type: functional; how it was run: as §5
# Rattus norvegicus [21] = test: Adipogenic activity in monosodium L-glutamate-treated obese Wistar rat assessed as decrease in total fat mass at 10 mg/kg, po after 6 weeks relative to control; type: functional; parameters: scale not given: the % may be the effect or the level left; how it was run: as §1
# Rattus norvegicus [22] = test: Apparent volume of distribution during terminal phase in Wistar rat at 10 mg/kg, po; settings: in vivo
# Rattus norvegicus [23] = test: AUC (infinity) in Wistar rat at 10 mg/kg, iv; type: ADME, organism-based, Plasma; parameters: time infinity, dose 10 mg/kg, route intravenous; settings: in vivo
# How it was run: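 Wistar rats (n = 4) got a single 10 mg/kg intravenous injection via the penis vein. Vehicle was PEG, DMSO and 120 mM NaOH diluted with water. Plasma was deproteinised with acetonitrile and methanol-water. Drug was quantified by LC-MS/MS on a C18 column at 25 °C.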
# [24] = Half life in Wistar rat at 10 mg/kg, iv; type: ADME, organism-based; parameters: dose 10 mg/kg, route intravenous; settings: in vivo; how it was run: as §4
# [25] = Oral bioavailability in Wistar rat at 10 mg/kg; type: ADME, organism-based; settings: in vivo; how it was run: as §4
# [26] = Volume of distribution at steady state in Wistar rat at 10 mg/kg, iv; type: ADME, organism-based; parameters: dose 10 mg/kg, route intravenous; settings: in vivo, read-out: Vdss; how it was run: as §4
# Rattus norvegicus [27] = test: Adipogenic activity in monosodium L-glutamate-treated obese Wistar rat assessed as decrease in total fat mass at 5 mg/kg, po after 6 weeks; type: functional, organism-based; parameters: dose 5 mg/kg; how it was run: as §1
# Rattus norvegicus [28] = test: Hypolipidemic activity in monosodium L-glutamate-treated obese Wistar rat assessed as reduction in serum triglyceride level at 5 mg/kg, po for 6 weeks measured after 10 hrs post dose fasting; type: functional, organism-based; parameters: dose 5 mg/kg; how it was run: as §2
# Mus musculus [29] = test: Hypolipidemic activity in KK-Ay mouse assessed as reduction in serum triglyceride level at 10 mg/kg, po for 6 weeks measured after 4 hrs post dose fasting; type: functional, organism-based; parameters: dose 10 mg/kg; how it was run: as §3
# Rattus norvegicus [30] = test: Adipogenic activity in monosodium L-glutamate-treated obese Wistar rat assessed as reduction in liver triglyceride content at 5 mg/kg, po after 6 weeks; type: functional, organism-based; parameters: dose 5 mg/kg; how it was run: as §1
# Rattus norvegicus [31] = test: Hypoglycemic activity in monosodium L-glutamate-treated obese Wistar rat assessed as reduction in blood glucose level at 5 mg/kg, po for 4 weeks measured after 10 hrs post dose fasting; type: functional, organism-based; parameters: dose 5 mg/kg; how it was run: as §2
# T2 sequence (P50172 whole entry): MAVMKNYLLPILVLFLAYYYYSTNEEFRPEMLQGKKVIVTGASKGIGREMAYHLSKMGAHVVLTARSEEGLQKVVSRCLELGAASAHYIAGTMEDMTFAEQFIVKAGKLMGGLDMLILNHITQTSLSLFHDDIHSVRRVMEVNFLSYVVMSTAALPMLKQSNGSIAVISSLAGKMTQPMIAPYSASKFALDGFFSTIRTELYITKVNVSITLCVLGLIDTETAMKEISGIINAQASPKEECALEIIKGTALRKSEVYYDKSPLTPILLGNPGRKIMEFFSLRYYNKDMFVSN
# 11-beta-hydroxysteroid dehydrogenase 1 (Mus musculus), sequence (P50172 whole entry, looked up): as the sequence (P50172 whole entry) above
structure (smiles),measurement,setting,value
CC(Cc1ccc(Oc2cc(N3CCN(Cc4ccccc4)CC3)nc(N)n2)cc1)(Oc1ccccc1)C(=O)O (stereo not drawn),Activity,Rattus norvegicus [1],Active
same,Activity,Rattus norvegicus [2],21%
same,Activity,Mus musculus [3],39.5%
same,Tmax,[4],1 h
same,Vd,[5],2.5 L/kg
same,EC50,[6],6.62 µM
same,Activity,Mus musculus [7],34%
same,AUC,Rattus norvegicus [8],5.92 µg·h/mL
same,inhibition,[9],Active
same,Cmax,[10],3790 ng/mL
same,Activity,Rattus norvegicus [11],Active
same,Activity,3T3-L1 [12],-14.98%
same,Activity,Rattus norvegicus [13],Active
same,IC50,[14],710 nM
same,Activity,Rattus norvegicus [15],inactive
same,half-life,[16],378 min
same,Activity,Rattus norvegicus [17],inactive
same,inhibition,[18],Dose-dependent effect
same,Ki,[19],1000 nM
same,Activity,3T3-L1 [20],-20.5%
same,Activity,Rattus norvegicus [21],12.5%
same,Vz,Rattus norvegicus [22],1.6 L/kg
same,AUC,Rattus norvegicus [23],5.15 µg·h/mL
same,half-life,[24],540 min
same,bioavailability,[25],100%
same,Vd,[26],0.8 L/kg
CC(Cc1ccc(Oc2cc(N3CCN(CC4CCCCC4)CC3)nc(N)n2)cc1)(Oc1ccccc1)C(=O)O (stereo not drawn),EC50,[6],5.54 µM
same,Activity,3T3-L1 [12],-30.21%
same,IC50,[14],1320 nM
same,Activity,3T3-L1 [20],-15.43%
CC(Cc1ccc(Oc2cc(N3CCN(C(=O)c4ccco4)CC3)nc(N)n2)cc1)(Oc1ccccc1)C(=O)O (stereo not drawn),EC50,[6],≥ 50 µM
same,IC50,[14],≥ 10000 nM
Cc1cccc(CN2CCN(c3cc(Oc4ccc(CC(C)(Oc5ccccc5)C(=O)O)cc4)nc(N)n3)CC2)c1 (stereo not drawn),EC50,[6],4.46 µM
same,Activity,3T3-L1 [12],-1.04%
same,IC50,[14],2370 nM
same,Activity,3T3-L1 [20],-2.33%
CC(Cc1ccc(Oc2cc(N3CCN(c4ncccn4)CC3)nc(N)n2)cc1)(Oc1ccccc1)C(=O)O (stereo not drawn),EC50,[6],6.13 µM
same,IC50,[14],≥ 10000 nM
CN(CCOc1ccc(CC2SC(=O)NC2=O)cc1)c1ccccn1 (stereo not drawn) [ROSIGLITAZONE],Activity,Rattus norvegicus [27],inactive
same,Activity,Rattus norvegicus [28],Active
same,Activity,3T3-L1 [12],22.05%
same,Activity,Mus musculus [29],Active
same,Activity,Rattus norvegicus [30],inactive
same,Activity,3T3-L1 [20],34.1%
same,Activity,Rattus norvegicus [31],Active
CC(Cc1ccc(Oc2cc(N3CCN(Cc4cccc(C(F)(F)F)c4)CC3)nc(N)n2)cc1)(Oc1ccccc1)C(=O)O (stereo not drawn),EC50,[6],4.79 µM
same,Activity,3T3-L1 [12],-0.87%
same,IC50,[14],1040 nM
same,Activity,3T3-L1 [20],18.41%
CC(Cc1ccc(Oc2cc(N3CCN(Cc4ccccn4)CC3)nc(N)n2)cc1)(Oc1ccccc1)C(=O)O (stereo not drawn),EC50,[6],≥ 50 µM
same,IC50,[14],≥ 10000 nM
CC(Cc1ccc(Oc2cc(N3CCN(C(=O)c4ccccc4)CC3)nc(N)n2)cc1)(Oc1ccccc1)C(=O)O (stereo not drawn),EC50,[6],≥ 50 µM
same,IC50,[14],3290 nM
